Laboratory results published in ChEMBL document CHEMBL5226332, “Amino-Substituted 3-Aryl- and 3-Heteroarylquinolines as Potential Antileishmanial Agents” (J Med Chem, 2021).

Tests used:
Type in all cases: ADME, organism-based
Conditions in all cases: in vivo
[1] = Volume of distribution in BALB/c mouse at 10 mg/kg, iv measured after 24 hrs by LC/MS analysis
In short: (§1)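 Mice given one 10 mg/kg dose by IV, oral or IP route; parent and monomethyl metabolite measured in plasma. Oral dose given in 10/10/40/39 EtOH/PG/PEG400/PBS (pH 7.4) plus 1% w/v HβCD. Vd is steady-state for IV and apparent for the other routes.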

[2] = Tmax in BALB/c mouse at 10 mg/kg, po measured after 24 hrs by LC/MS analysis; in short: as §1
[3] = AUC in BALB/c mouse at 10 mg/kg, po measured after 24 hrs by LC/MS analysis; design: time 24 hrs, dose 10 mg/kg, route po; in short: as §1
[4] = Cmax in BALB/c mouse at 10 mg/kg, ip measured after 24 hrs by LC/MS analysis; design: dose 10 mg/kg, time 24 hrs, route ip; in short: as §1
[5] = AUC in BALB/c mouse at 10 mg/kg, iv measured after 24 hrs by LC/MS analysis; design: dose 10 mg/kg, time 24 hrs, route iv; in short: as §1
[6] = Cmax in BALB/c mouse at 10 mg/kg, iv measured after 24 hrs by LC/MS analysis; design: time 24 hrs, dose 10 mg/kg, route iv; in short: as §1
[7] = AUC in BALB/c mouse at 10 mg/kg, ip measured after 24 hrs by LC/MS analysis; design: dose 10 mg/kg, time 24 hrs, route ip; in short: as §1
[8] = Cmax in BALB/c mouse at 10 mg/kg, po measured after 24 hrs by LC/MS analysis; design: dose 10 mg/kg, time 24 hrs, route po; in short: as §1

Vd [1]	Tmax [2]	AUC [3]	Cmax [4]	AUC [5]	Cmax [6]	AUC [7]	Cmax [8]	Compound
9.88 L/kg	6 min	0.921 µM·h	3170 nM	5.95 µM·h	2840 nM	3.81 µM·h	1000 nM	CN(C)c1ccc2cc(-c3cn(C)c4ccccc34)c(N)nc2c1
25.9 L/kg	–	–	–	3.91 µM·h	741 nM	–	–	CN(C)c1ccc2cc(-c3cc(Cl)cc(Cl)c3)c(N)nc2c1
